Series [1] has as its system Mus musculus. Put plainly: Ex vivo inhibition of MAO-B in C57Bl mouse brain at 0.5 mg/kg, po after 8 hrs by radioenzymatic assay. Further details: scale not given: the % may be the effect or the level left. It counts as functional. Summed up: (§1)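 C57Bl mice (n = 6 per group) given 0.5 mg/kg orally and killed at 0.5, 1, 2, 4, 8 or 16 h. Brain homogenates in 0.1 M phosphate pH 7.40 assayed radioenzymatically for MAO-B with [14C]PEA. Mean ± SEM, ANOVA with Dunnett's test.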

Series [2] can be described thus: Permeability across PAMPA membrane assessed as retention at 2.5 mM by HDM-PAMPA assay. Format: ADME. To be noted: 2500 µM. Summed up: (§2)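 Hexadecane artificial membrane (0.75 μL per well, applied as 5% v/v in hexane, hexane evaporated) on polycarbonate filters; donor and acceptor in 0.1 M phosphate buffer pH 6.8 with 5% DMSO (iso-pH); 5 h at room temperature, shaking at 75 rpm; quadruplicate. Donor and acceptor concentrations read by UV at λmax. Retention, CA(t)/CD(0) and Pe calculated by the stated equations, τLAG neglected; membrane integrity checked by electrical resistance.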

Series [3] addresses T1, Cytochrome P450 1A2 (Homo sapiens, UniProt P05177).
T1 sequence (P05177 whole entry): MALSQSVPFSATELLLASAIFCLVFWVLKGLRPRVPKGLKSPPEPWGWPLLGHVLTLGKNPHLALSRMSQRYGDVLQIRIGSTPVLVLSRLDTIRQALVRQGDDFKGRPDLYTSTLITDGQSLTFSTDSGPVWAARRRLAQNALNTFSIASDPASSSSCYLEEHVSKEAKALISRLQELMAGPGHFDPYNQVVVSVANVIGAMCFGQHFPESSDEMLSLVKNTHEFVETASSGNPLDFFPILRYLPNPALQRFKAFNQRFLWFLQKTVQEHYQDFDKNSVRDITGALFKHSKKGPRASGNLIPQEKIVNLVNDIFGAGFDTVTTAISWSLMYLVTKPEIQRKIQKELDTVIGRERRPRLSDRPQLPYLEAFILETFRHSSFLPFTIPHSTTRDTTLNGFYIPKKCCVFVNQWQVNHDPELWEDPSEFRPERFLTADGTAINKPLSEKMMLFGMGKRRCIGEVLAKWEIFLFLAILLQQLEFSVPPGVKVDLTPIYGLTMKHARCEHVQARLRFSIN
The series is described as follows: Inhibition of human recombinant CYP1A2. Format: ADME. Summed up: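 Recombinant human CYP supersomes were incubated at 37 C in incubation/NADPH regenerating buffer with isoform-specific substrates that turn fluorescent on metabolism. The substrate was 3-cyano-7-ethoxycoumarin for CYP1A2 and 7-methoxy-4-trifluoromethylcoumarin for CYP2C9. Fluorescence was read at the appropriate excitation/emission wavelengths, with a literature inhibitor as positive control in each assay.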

Series [4] relates to Mus musculus. Put plainly: Ex vivo inhibition of MAO-B in C57Bl mouse brain at 0.5 mg/kg, po after 1 hr by radioenzymatic assay. It counts as functional. Further details: scale not given: the % may be the effect or the level left. Summed up:
as §1

Series [5] has as its target Cytochrome P450 2C19 (Homo sapiens, UniProt P33261). Put plainly: Inhibition of human recombinant CYP2C19. It counts as ADME. Summed up:
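Human recombinant CYP supersomes incubated at 37 °C with compound in NADPH-regenerating buffer, with fluorogenic substrates: 3-cyano-7-ethoxycoumarin for CYP2C19, […] for CYP3A4. Fluorescence read on a plate reader. Known isoform inhibitors run as positive controls in every assay.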

The nature of series [6]: Permeability across PAMPA membrane assessed as permeability coefficient at 2.5 mM by HDM-PAMPA assay. It counts as ADME. Particulars: 2500 µM. Summed up: as §2
A general note: PAMPA measures passive passage across an artificial lipid membrane.

Series [7] addresses T2, Amine oxidase [flavin-containing] B (Rattus norvegicus, UniProt P19643).
T2 sequence (P19643 whole entry): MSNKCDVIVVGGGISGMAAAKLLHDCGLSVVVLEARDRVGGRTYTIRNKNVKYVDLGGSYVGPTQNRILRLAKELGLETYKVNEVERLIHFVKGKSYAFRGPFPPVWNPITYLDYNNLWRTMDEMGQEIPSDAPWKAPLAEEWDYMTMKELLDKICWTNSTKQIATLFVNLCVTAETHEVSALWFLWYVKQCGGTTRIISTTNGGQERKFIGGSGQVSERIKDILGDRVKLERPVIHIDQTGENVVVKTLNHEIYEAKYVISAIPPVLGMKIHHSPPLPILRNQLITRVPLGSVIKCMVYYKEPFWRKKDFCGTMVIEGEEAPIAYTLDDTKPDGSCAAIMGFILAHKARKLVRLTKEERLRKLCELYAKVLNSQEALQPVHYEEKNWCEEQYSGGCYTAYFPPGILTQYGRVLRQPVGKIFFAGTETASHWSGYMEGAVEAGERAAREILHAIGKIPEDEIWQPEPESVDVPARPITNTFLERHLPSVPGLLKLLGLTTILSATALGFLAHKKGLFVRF
The series is described as follows: Inhibition of MAO-B from Wistar rat brain by radioenzymatic assay. Summed up:
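Crude mitochondrial fraction from male Wistar rat brain (150-175 g), 500 μg protein in 0.1 M phosphate pH 7.40. Preincubated 30 min at 37 °C with compound. Substrate then added: [14C]5-HT 5 μM for 30 min (MAO-A) or [14C]PEA 0.5 μM for 10 min (MAO-B), 37 °C. Stopped with acid, deaminated metabolites extracted into ether or toluene, counted by scintillation.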

Data on one compound can be found in ChEMBL document CHEMBL1154599 (J Med Chem, 2009).

As a reminder, the IC50 is the concentration needed to halve the response being measured.

Sequence of Cytochrome P450 2C19 (P33261 whole entry, canonical isoform): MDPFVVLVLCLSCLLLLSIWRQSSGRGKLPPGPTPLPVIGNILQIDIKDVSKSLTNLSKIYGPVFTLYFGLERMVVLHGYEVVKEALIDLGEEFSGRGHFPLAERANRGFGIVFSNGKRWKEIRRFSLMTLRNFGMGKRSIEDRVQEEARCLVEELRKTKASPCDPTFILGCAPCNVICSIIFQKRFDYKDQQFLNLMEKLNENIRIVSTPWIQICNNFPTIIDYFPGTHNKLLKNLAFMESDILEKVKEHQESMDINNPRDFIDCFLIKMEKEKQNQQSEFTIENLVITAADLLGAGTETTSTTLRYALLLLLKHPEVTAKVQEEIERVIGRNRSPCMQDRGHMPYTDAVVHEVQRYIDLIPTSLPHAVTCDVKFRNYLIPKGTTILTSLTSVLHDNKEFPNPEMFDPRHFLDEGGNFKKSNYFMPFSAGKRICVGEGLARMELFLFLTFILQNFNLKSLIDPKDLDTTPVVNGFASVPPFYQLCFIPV

Regarding `CNCc1cc(=O)oc2cc(OCc3cccc(Cl)c3)ccc12.CS(=O)(=O)O`, the values for the Activity in series [1] and in series [4] were 60% and 86%, respectively. Besides, the permeability in series [2] amounted to 10%. Besides, the IC50 is > 5000 nM in series [3], > 5000 nM in series [5] and 13 nM in series [7]. The “log Pe” value in series [6] is on record as -3.48 cm/s.
